Columns and labels:
Rattus norvegicus = species on record: Rattus norvegicus; experiment: Selectivity index, ratio of IC50 for rat kidney ALR1 to IC50 for rat lens ALR2; assay type: tissue-based; settings: Lens of camera-type eye
Procedure, shortened: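 Ratio of IC50 values: rat kidney enzyme assayed with D-glucuronate at 37 °C, rat lens enzyme with D,L-glyceraldehyde at 30 °C. Both read as NADPH consumption at 340 nm, five compound concentrations, IC50 from the linear part of the log dose–response curve, triplicate.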

[1] = Inhibition of rat kidney ALR1
Procedure, shortened: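 Enzyme partially purified from Fischer-344 rat kidney by ammonium sulfate fractionation (40/50/75%) and DEAE treatment, with no detectable ALR2 activity. NADPH consumption followed at 340 nm with D-glucuronate substrate at 37 °C. Compounds in 10% aqueous NaHCO3, five concentrations. IC50 from least-squares fit of the linear part of the log dose–response; triplicate.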

[2] = biological target: Aldo-keto reductase family 1 member B1 (Rattus norvegicus, UniProt P07943); experiment: Inhibition of rat lens ALR2; assay type: tissue-based, Lens of camera-type eye
Procedure, shortened: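 Partially purified rat lens enzyme (water homogenate, supernatant after 40% ammonium sulfate). NADPH consumption read at 340 nm with D,L-glyceraldehyde as substrate at 30 °C. Compounds dissolved in 10% aqueous NaHCO3 and tested at five concentrations. IC50 from least-squares fit of the linear part of the log dose–response curve; triplicate.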

[3] = Inhibition of glucose-induced sorbitol accumulation in rat lens at 100 uM (Rbv = 643.5+/-133 nmol/g); assay type: functional, Lens of camera-type eye
[4] = Antioxidant activity assessed as inhibition of AAPH-induced lipid peroxidation of DOPC liposomes; assay type: functional
Procedure, shortened: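 Unilamellar DOPC liposomes, 0.8 mM final, in 20 mM phosphate buffer pH 7.4, incubated with compound at 10–300 µM and AAPH (10 mM final) at 50 °C for 80 min. Lipids extracted with CHCl3/MeOH 2:1 containing 0.05% BHT. Hydroperoxides read by the thiocyanate method at 500 nm against a cumene hydroperoxide calibration. IC50 from the linear part of the semilog inhibition plot; triplicate.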

Row | SMILES | Ratio IC50 (Rattus norvegicus) | IC50 [1] | IC50 [2] | Activity [3] | IC50 [4]
1 | O=C(c1ccccc1)c1ccn(-c2ccc(F)c(O)c2F)c1 | 1.3 | 1.61 µM | 1.26 µM | – | –
2 | COc1cccc(C(=O)c2ccn(-c3cc(F)c(O)c(F)c3)c2)c1 | 5.2 | 51.8 µM | 9.93 µM | – | –
3 | O=C(c1ccccc1)c1cccn1-c1cc(F)c(O)c(F)c1 | 4.3 | 4.6 µM | 1.06 µM | – | –
4 | O=C(c1ccccc1)c1ccn(-c2cc(F)c(O)c(F)c2)c1 | 33.8 | 13.4 µM | – | – | –
5 | COc1cccc(C(=O)c2cccn2-c2cc(F)c(O)c(F)c2)c1 | 19.9 | 23.5 µM | 1.18 µM | – | –
6 | COc1ccc(C(=O)c2cccn2-c2cc(F)c(O)c(F)c2)cc1 | 71.6 | 27.8 µM | 0.39 µM | 203.5 nmol/g | 35.8 µM
7 | COc1ccc(C(=O)c2ccn(-c3cc(F)c(O)c(F)c3)c2)cc1 | > 4 | > 100 µM | 24.9 µM | – | –

Source: ChEMBL document CHEMBL1671807, “Structure-activity relations on [1-(3,5-difluoro-4-hydroxyphenyl)-1H-pyrrol-3-yl]phenylmethanone. The effect of methoxy substitution on aldose reductase inhibitory activity and selectivity” (Bioorg Med Chem, 2011)
